The format of series [1] is in vivo, rat. To be noted: for AUC(0-inf): AUC0–∞.
For series [2] the following is noted: TMZ administered with TNP-470; murine glioma model; cited from earlier work.
Series [3] relates to U87 glioma. As to the kind of experiment: In vivo susceptibility-contrast MRI of tumor vasculature after cediranib. Details: species or system mice. Particulars: cediranib once daily. In a few lines:
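Mice bearing brain U87 tumours imaged at 9.4T on day 12 (2 control, 2 given test compound once daily until sacrifice) or day 21 (3 control, 1 treated). Multi-echo gradient-echo (TR 400 ms) and spin-echo (TR 2000 ms), 16 coronal 1-mm slices, 0.1 mm in-plane, before/after i.v. Feridex 25 mg Fe/kg. Vessel size from (ΔR2*/ΔR2)^3/2; manual tumour ROIs versus mirrored contralateral ROIs, histograms compared.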

In series [4] the test system is recurrent GBM. Particulars: cited from earlier work.
Where [5] appears, read: corrected for recovery, post-cediranib, individual animal.
[6] abbreviates: corrected for recovery, pre-cediranib, individual animal.
[7] abbreviates: post- vs pre-cediranib, tumor ECF, not statistically significant.

SMILES strings stand for the structures. “And” between values parts separate entries of the source, which are not always exact repeats. Identical values can stand only once. Like-named read-outs stand apart in the source and are kept apart here.

For orientation: Cmax means the maximum level reached in the sampled fluid or tissue. The term AUC(0-inf) denotes the area under the concentration-time curve extrapolated to infinity. `Cn1nnc2c(C(N)=O)ncn2c1=O` [TMZ, temozolomide]: the “AUC0–∞” value in series [1] (setting [5]) is 3120 ng·h/mL and 4520 ng·h/mL and 3870 ng·h/mL and 3100 ng·h/mL; in series [1] (setting [6]), 1730 ng·h/mL and 2380 ng·h/mL and 600 ng·h/mL and 2480 ng·h/mL and 1500 ng·h/mL and 1970 ng·h/mL and 2090 ng·h/mL. For the same molecule, the highest concentration (Cmax) in series [1] (setting [5]) is 1610 ng/mL and 650 ng/mL and 310 ng/mL and 1290 ng/mL and 640 ng/mL and 690 ng/mL; in series [1] (setting [6]) it was 460 ng/mL and 620 ng/mL and 190 ng/mL and 710 ng/mL and 690 ng/mL and 900 ng/mL and 530 ng/mL; in series [1] (male, athymic, rat, tumor ECF (brain microdialysate), po, 50 mg/kg, Cmax, corrected for recovery, post-cediranib, mean ± S.D.), 830 ± 450 ng/mL; in series [1] (male, athymic, rat, tumor ECF (brain microdialysate), po, 50 mg/kg, Cmax, corrected for recovery, pre-cediranib, mean ± S.D.), 590 ± 220 ng/mL; in series [1] (raw data, pre-cediranib, TMZ 50 mg/kg oral, tumor ECF, individual animal), 510 ng/mL and 540 ng/mL and 380 ng/mL and 400 ng/mL and 470 ng/mL and 100 ng/mL. Also, the T1/2 in series [1] (setting [5]) was 1.5 h and 1.7 h and 3.4 h. In addition, the area under the curve AUC(0-inf) in series [1] (male, athymic, rat, tumor ECF (brain microdialysate), po, 50 mg/kg, corrected for recovery, post-cediranib, mean ± S.D.) was 3720 ± 610 ng·h/mL; in series [1] (male, athymic, rat, tumor ECF (brain microdialysate), po, 50 mg/kg, corrected for recovery, pre-cediranib, mean ± S.D.) it was 1820 ± 640 ng·h/mL; in series [1] (male, athymic, rat, tumor ECF (brain microdialysate), po, 50 mg/kg, raw data, post-cediranib, mean ± S.D.), 2840 ± 400 ng·h/mL; in series [1] (male, athymic, rat, tumor ECF (brain microdialysate), po, 50 mg/kg, raw data, pre-cediranib, mean ± S.D.), 1310 ± 510 ng·h/mL. The half-life was 2 ± 0.9 h in series [1] (male, athymic, rat, tumor ECF (brain microdialysate), po, 50 mg/kg, T1/2, corrected for recovery, post-cediranib, mean ± S.D.); 1.7 ± 0.3 h in series [1] (male, athymic, rat, tumor ECF (brain microdialysate), po, 50 mg/kg, T1/2, corrected for recovery, pre-cediranib, mean ± S.D.); 2 ± 0.9 h in series [1] (male, athymic, rat, tumor ECF (brain microdialysate), po, 50 mg/kg, T1/2, raw data, post-cediranib, mean ± S.D.); 1.7 ± 0.3 h in series [1] (male, athymic, rat, tumor ECF (brain microdialysate), po, 50 mg/kg, T1/2, raw data, pre-cediranib, mean ± S.D.). Also, in series [1] (setting [7]), the “increase in ECF-TMZ AUC0-∞ after cediranib administration” value is 2.0 fold and 2 fold. The “increase in ECF-TMZ Cmax after cediranib administration” value in series [1] (setting [7]) turned out to be 1.4 fold.

As to `CO[C@@H]1[C@H](OC(=O)NC(=O)CCl)CC[C@]2(CO2)[C@H]1[C@@]1(C)O[C@@H]1CC=C(C)C` [TNP-470], in series [2], the “reduction of TMZ in tumor concentrations” value is listed as 50%.

For `COc1cc2c(Oc3ccc4[nH]c(C)cc4c3F)ncnc2cc1OCCCN1CCCC1` [cediranib], in series [3] (D12), the “average vessel size (ΔR2*/ΔR2)^3/2 in treated tumor” value is listed as “lower compared to the contralateral ROI”. In addition, in series [3] (D21), the “effect on vessel size in treated tumor” value was “not apparent”. In addition, in series [4] (cediranib monotherapy, recurrent GBM patients), the “progression-free survival (PFS)” value was “increased progression-free survival”. For the same molecule, the “duration of tumor vessel normalization” value in series [4] (once daily cediranib, patients with recurrent GBM, starting as early as one day after the treatment) is listed as “at least 28 days”.
